Reference: PMC10201403 (Bioorganic & medicinal chemistry, 2023)
Values joined by “and” are separate entries in the source; they are usually repeats but may differ in a detail not shown here. Equal entries are not always repeated. “Also recorded” adds a separate entry of the source. Structures can show the parent of a compound that is named as a salt. Where two headings read alike, the source gives them in different places.

Tests used:
C. parvum [1] = test: In vitro Cryptosporidium parvum-infected HCT-8 cell assay; assay type: cell-based; details: for potency in the Cp HCT-8 assay, in words: C. parvum in HCT-8 cells; for EC50: Cryptosporidium parvum, HCT-8, read-out: EC50 in the Cp HCT-8 assay; for LipE (pEC50 minus logP): Cp pEC50 and calculated logP
C. hominis = details: gnotobiotic piglet; cited from earlier work
C. parvum [2] = details: acute and chronic mouse models; cited from earlier work
C. parvum [3] = details: dairy calf; cited from earlier work
[4] = molecular target: human potassium channel hERG (Homo sapiens, UniProt Q12809); test: [3H]-dofetilide competitive binding assay; details: 10 μM
Chain of human potassium channel hERG (Q12809 whole entry): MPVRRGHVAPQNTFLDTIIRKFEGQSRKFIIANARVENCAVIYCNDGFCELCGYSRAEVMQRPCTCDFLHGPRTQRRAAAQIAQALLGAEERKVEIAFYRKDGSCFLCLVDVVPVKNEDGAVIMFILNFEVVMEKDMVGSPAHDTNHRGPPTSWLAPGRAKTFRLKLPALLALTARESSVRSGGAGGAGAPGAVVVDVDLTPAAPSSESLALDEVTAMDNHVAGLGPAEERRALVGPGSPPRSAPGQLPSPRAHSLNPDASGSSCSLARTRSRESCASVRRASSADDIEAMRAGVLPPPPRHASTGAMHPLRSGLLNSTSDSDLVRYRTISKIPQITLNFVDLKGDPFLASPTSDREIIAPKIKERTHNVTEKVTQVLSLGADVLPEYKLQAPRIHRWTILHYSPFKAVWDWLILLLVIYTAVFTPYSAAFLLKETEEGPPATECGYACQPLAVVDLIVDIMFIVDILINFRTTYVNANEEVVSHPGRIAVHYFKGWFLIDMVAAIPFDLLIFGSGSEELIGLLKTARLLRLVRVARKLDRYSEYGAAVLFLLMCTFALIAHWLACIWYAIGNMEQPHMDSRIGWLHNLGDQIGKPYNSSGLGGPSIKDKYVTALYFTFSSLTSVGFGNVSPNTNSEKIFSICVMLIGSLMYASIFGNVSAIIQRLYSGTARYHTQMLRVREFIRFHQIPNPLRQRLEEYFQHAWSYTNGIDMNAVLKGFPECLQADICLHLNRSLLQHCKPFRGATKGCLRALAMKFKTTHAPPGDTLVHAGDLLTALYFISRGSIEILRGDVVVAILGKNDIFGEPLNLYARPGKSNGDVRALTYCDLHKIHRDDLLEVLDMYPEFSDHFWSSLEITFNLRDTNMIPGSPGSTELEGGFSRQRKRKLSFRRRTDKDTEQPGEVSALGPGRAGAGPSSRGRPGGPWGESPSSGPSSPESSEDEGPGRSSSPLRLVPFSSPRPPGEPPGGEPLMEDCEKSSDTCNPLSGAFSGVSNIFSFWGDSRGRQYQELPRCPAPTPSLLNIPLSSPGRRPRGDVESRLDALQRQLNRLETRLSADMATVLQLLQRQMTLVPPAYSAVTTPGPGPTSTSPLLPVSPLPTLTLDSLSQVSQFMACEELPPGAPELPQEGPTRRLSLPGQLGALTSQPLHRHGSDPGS
Outline: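 Radioligand competition on the human hERG potassium channel: test compound competes with [³H]-dofetilide, and binding is reported as percent inhibition of [³H]-dofetilide binding. Run by an outside contract laboratory.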

hERG channel = hERG channel (Homo sapiens, UniProt Q12809); test: hERG-CHO automated patch clamp electrophysiology assay; assay type: cell-based; details: 10 μM
Chain of hERG channel (Q12809 whole entry): as above

Cryptosporidium = details: cited from earlier work

## O=C(Cc1ccc(Cl)c(Cl)c1)N1CCN(c2ncc([N+](=O)[O-])s2)CC1 [Compound 13, 2-(3,4-dichlorophenyl)-1-(4-(5-nitrothiazol-2-yl)piperazin-1-yl)ethanone]
C. parvum [1]
  potency in the Cp HCT-8 assay, in words: weakly potent

## O=C(Cc1ccc(Cl)c(Cl)c1)N1CCN(c2ccc3nccn3n2)CC1 [Compound 18a, 2-(3,4-dichlorophenyl)-1-(4-(imidazo[1,2-b]pyridazin-6-yl)piperazin-1-yl)ethanone]
C. parvum [1]
  potency in the Cp HCT-8 assay, in words: drastically reduced the potency

## O=C(Cc1ccc(Cl)c(Cl)c1)N1CCN(c2nc3ccccc3o2)CC1 [Compound 29a, 1-(4-(benzo[d]oxazol-2-yl)piperazin-1-yl)-2-(3,4-dichlorophenyl)ethanone]
C. parvum [1]
  potency in the Cp HCT-8 assay, in words: did not yield better potency

## O=C(Cc1ccc(Cl)c(Cl)c1)N1CCN(c2nc3ccccc3s2)CC1 [Compound 29b, 1-(4-(benzo[d]thiazol-2-yl)piperazin-1-yl)-2-(3,4-dichlorophenyl)ethanone]
C. parvum [1]
  potency in the Cp HCT-8 assay, in words: did not yield better potency

## O=C(Nc1ccc(Cl)c(Cl)c1)N1CCN(C2=Nn3cnnc3CC2)CC1 [Compound 17b, N-(3,4-dichlorophenyl)-4-(7,8-dihydro-[1,2,4]triazolo[4,3-b]pyridazin-6-yl)piperazine-1-carboxamide]
C. parvum [1]; ratio of Cp EC50 values
  fold potency reduction compared to urea 2b: ~ 20 fold

## O=C(Cc1ccc(Cl)c(Cl)c1)N1CCN(c2ccn3nccc3n2)CC1 [Compound 19, 2-(3,4-dichlorophenyl)-1-(4-(pyrazolo[1,5-a]pyrimidin-5-yl)piperazin-1-yl)ethanone]
C. parvum [1]
  EC50: 20 to 30 µM

## O=C(Cc1ccc(Cl)c(Cl)c1)N1CCNCC1 [Compound 4, 2-(3,4-dichlorophenyl)-1-(piperazin-1-yl)ethanone hydrochloride]
C. parvum [1]
  EC50: ≥ 20 µM

## O=C(Cc1ccc(Cl)c(Cl)c1)N1CCN(c2ccc3nonc3c2)CC1 [Compound 24, 1-(4-(benzo[c][1,2,5]oxadiazol-5-yl)piperazin-1-yl)-2-(3,4-dichlorophenyl)ethanone]
C. parvum [1]
  EC50: 20 to 30 µM

## O=C(Nc1ccc(Cl)c(Cl)c1)N1CCN(c2cn3ccnc3cn2)CC1 [Compound 20, N-(3,4-dichlorophenyl)-4-(imidazo[1,2-a]pyrazin-6-yl)piperazine-1-carboxamide]
C. parvum [1]
  EC50: 20 to 30 µM

## O=C(Nc1ccc(Cl)c(Cl)c1)N1CCN(c2nc3ccccc3[nH]2)CC1 [Compound 28, 4-(1H-benzo[d]imidazol-2-yl)-N-(3,4-dichlorophenyl)piperazine-1-carboxamide]
C. parvum [1]
  potency in the Cp HCT-8 assay, in words: did not yield better potency

## O=C(Nc1ccc(Cl)cc1)N1CCN(c2ccc3nncn3n2)CC1 [Compound 1]
C. hominis
  oral efficacy in vivo: oral efficacy
C. parvum [2]
  oral efficacy in vivo: oral efficacy
C. parvum [3]
  oral efficacy in vivo: oral efficacy

## O=C(Cc1ccc(Cl)c(Cl)c1)N1CCN(c2ccccc2)CC1 [Compound 6a, 2-(3,4-dichlorophenyl)-1-(4-phenylpiperazin-1-yl)ethanone]
[4]
  effect in the hERG binding assay, in words: does not exhibit significant effect

## O=C(Cc1ccc(Cl)c(Cl)c1)N1CCN(C2=Nn3cnnc3CC2)CC1 [Compound 17a, 2-(3,4-dichlorophenyl)-1-(4-(7,8-dihydro-[1,2,4]triazolo[4,3-b]pyridazin-6-yl)piperazin-1-yl)ethanone]
hERG channel
  reduction of inhibition in hERG patch-clamp assay relative to 2a (SLU-2633): about two-fold
C. parvum [1]
  LipE (pEC50 minus logP): 4.13
C. parvum [1]; ratio of Cp EC50 values
  fold less potent than 2a (SLU-2633): 7 fold and ~ 7 fold

## O=C(Nc1ccc(Cl)c(Cl)c1)N1CCN(c2ccc3nccn3n2)CC1 [Compound 18b, N-(3,4-dichlorophenyl)-4-(imidazo[1,2-b]pyridazin-6-yl)piperazine-1-carboxamide]
C. parvum [1]
  potency in the Cp HCT-8 assay, in words: drastically reduced the potency

## Nc1nc2nc(N3CCN(C(=O)Cc4ccc(Cl)c(Cl)c4)CC3)ccc2s1 [Compound 31b, 1-(4-(2-aminothiazolo[4,5-b]pyridin-5-yl)piperazin-1-yl)-2-(3,4-dichlorophenyl)ethanone]
C. parvum [1]
  potency in the Cp HCT-8 assay, in words: low micromolar range; also recorded: modestly potent
C. parvum [1]; ratio of Cp EC50 values
  fold more potent than methyl analog 31a: 5 fold

## CC(C)(C)OC(=O)N1CCN(C(=O)Cc2ccc(Cl)c(Cl)c2)CC1 [Compound 5, tert-Butyl 4-(2-(3,4-dichlorophenyl)acetyl)piperazine-1-carboxylate]
C. parvum [1]
  EC50: ≥ 20 µM

## O=C(Cc1ccc(Cl)c(Cl)c1)N1CCN(c2ccc3nncn3n2)CC1 [Compound 2a, 1-(4-([1,2,4]triazolo[4,3-b]pyridazin-6-yl)piperazin-1-yl)-2-(3,4-dichlorophenyl)ethanone]
Cryptosporidium
  efficacy in vivo: efficacious in vivo
C. parvum [1]
  LipE (pEC50 minus logP): 3.3
